# Activity calls are given as the source filed them. The calls are words filed in the database; no cut-off is given here.
# How the values were obtained:
# [1] = biological target: T1, 5-hydroxytryptamine receptor 1B (Homo sapiens, UniProt P28222); assay: Binding affinity to 5HT1B receptor expressed in CHO cells; assay type: cell-based
# In short: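 Frozen membranes from stably transfected CHO cells expressing 5-HT1B, 10 μg/well. Buffer: 50 mM Tris-HCl, 4 mM MgCl2, 4 mM CaCl2, 1 mM EDTA, pH 7.4. [3H]GR125743 at 0.5 nM final; nonspecific binding defined with 1 μM AZD1134. 11-point dilutions, 10 μM to 170 pM final. 1 h at room temperature, then WGA yttrium silicate SPA beads for 30 min. IC50 and Ki derived with Kenakin correction for ligand depletion.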
# [2] = test system: in vitro phospholipidosis assay (no protein target); assay: in vitro; settings: human
# [3] = biological target: T1, 5-hydroxytryptamine receptor 1B; assay: Antagonist activity at 5HT1B receptor expressed in CHO cells by [35S]GTPgammaS assay; assay type: functional, cell-based; design: concentration or dose not given beside the values
# [4] = biological target: 5-hydroxytryptamine receptor 2B (Homo sapiens) (UniProt P41595); assay: Inhibition of human 5HT2B receptor at 10 uM
# Sequence of 5-hydroxytryptamine receptor 2B (Homo sapiens) (P41595 whole entry): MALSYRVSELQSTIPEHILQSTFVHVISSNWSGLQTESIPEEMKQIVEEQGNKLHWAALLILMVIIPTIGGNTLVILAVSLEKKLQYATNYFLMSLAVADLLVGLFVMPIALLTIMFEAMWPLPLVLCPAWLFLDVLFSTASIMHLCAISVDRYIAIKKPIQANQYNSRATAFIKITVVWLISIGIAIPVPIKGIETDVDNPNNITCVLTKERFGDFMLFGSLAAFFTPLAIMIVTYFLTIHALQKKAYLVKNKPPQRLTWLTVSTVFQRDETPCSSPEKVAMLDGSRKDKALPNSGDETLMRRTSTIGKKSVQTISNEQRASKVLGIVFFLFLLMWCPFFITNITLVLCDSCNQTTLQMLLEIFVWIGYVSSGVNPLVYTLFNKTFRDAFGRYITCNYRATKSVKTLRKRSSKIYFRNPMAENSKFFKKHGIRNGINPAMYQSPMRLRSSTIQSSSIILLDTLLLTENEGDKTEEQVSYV
# In short: (§1)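 Radioligand binding assays from an outside panel of 100 targets, single concentration 10 μM, reported as % effect. Receptor species: human for 5-HT1A, 5-HT2A and 5-HT2B; guinea pig for 5-HT4.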
# [5] = biological target: 5-hydroxytryptamine receptor 4 (Cavia porcellus) (UniProt O70528); assay: Inhibition of guinea pig 5HT4 receptor at 10 uM; in short: as §1
# Sequence of 5-hydroxytryptamine receptor 4 (Cavia porcellus) (O70528 whole entry): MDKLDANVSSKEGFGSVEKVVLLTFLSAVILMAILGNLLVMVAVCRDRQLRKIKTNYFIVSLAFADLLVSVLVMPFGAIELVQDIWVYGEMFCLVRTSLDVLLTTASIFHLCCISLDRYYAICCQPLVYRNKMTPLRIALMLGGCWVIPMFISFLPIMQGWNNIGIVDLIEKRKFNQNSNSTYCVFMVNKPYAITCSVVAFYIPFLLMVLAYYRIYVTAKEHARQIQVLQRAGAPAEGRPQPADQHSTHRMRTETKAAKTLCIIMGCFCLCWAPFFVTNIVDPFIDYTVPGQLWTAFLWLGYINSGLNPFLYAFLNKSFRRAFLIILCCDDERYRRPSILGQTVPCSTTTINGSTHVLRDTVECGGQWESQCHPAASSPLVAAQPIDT
# Cavia porcellus = assay: Reversal of NXY041-induced hypothermia in sc dosed guinea pig; assay type: functional, organism-based
# [6] = biological target: T2, 5-hydroxytryptamine receptor 1A (Homo sapiens) (UniProt P08908); assay: Inhibition of human 5HT1A receptor at 10 uM; in short: as §1
# T2 sequence (whole entry): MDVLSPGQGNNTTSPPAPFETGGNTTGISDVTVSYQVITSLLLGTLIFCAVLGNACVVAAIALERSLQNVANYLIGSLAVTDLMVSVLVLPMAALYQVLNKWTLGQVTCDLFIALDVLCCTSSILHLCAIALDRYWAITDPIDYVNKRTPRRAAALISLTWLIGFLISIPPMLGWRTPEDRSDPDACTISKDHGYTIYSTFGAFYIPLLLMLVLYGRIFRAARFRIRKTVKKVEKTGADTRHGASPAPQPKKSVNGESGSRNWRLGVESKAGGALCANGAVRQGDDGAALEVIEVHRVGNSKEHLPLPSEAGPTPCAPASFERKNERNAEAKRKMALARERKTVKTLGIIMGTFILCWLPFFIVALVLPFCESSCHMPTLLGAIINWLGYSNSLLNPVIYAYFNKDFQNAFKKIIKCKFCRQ
# [7] = biological target: 5-hydroxytryptamine receptor 2A (Homo sapiens) (UniProt P28223); assay: Inhibition of human 5HT2A receptor at 10 uM; in short: as §1
# Sequence of 5-hydroxytryptamine receptor 2A (Homo sapiens) (P28223 whole entry): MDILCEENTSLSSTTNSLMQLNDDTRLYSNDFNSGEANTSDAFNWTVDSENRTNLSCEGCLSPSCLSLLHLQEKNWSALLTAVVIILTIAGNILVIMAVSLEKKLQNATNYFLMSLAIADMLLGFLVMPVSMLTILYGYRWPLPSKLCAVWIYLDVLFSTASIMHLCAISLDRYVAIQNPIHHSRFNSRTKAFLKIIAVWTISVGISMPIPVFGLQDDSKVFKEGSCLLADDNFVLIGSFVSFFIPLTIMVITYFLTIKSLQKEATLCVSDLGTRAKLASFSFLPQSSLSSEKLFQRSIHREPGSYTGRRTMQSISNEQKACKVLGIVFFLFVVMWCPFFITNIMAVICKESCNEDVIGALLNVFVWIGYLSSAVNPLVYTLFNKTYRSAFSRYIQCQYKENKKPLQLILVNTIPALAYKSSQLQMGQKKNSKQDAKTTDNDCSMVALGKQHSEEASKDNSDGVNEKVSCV
# T1 sequence (P28222 whole entry): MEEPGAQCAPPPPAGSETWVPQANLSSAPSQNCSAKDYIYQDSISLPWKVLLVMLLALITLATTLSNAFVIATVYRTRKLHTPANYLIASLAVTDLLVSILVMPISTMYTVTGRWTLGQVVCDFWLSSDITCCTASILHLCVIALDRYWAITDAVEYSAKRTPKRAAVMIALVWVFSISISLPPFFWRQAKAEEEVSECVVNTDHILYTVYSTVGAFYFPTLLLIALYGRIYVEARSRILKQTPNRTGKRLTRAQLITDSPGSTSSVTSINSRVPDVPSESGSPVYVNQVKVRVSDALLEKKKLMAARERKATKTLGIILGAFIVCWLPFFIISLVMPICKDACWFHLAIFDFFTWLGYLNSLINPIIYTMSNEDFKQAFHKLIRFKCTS
SMILES,Ki [1] [nM],Activity [3] [%],also measured
Cc1n[nH]c(C)c1-c1ccc(C)c2c(O)cc(C(=O)Nc3ccc(N4CCOCC4)cc3)nc12,9.3,–,inhibition at 300 µM [2]: 12%
COc1cc2c(c(N3CCN(C)CC3)c1)O[C@@H](C(=O)Nc1ccc(N3CCOCC3)cc1)CC2,12,120,–
COC1(c2ccc(NC(=O)C3CCc4cc(F)cc(-c5c(C)nn(C)c5C)c4O3)cn2)CCOCC1 (stereo unspecified),0.96,62,–
CCC(=O)N1CCN(c2ccc(NC(=O)c3cc(=O)c4cc(F)cc(N5CCN(C)CC5)c4o3)cc2)CC1,1.7,150,–
Cc1n[nH]c(C)c1-c1ccc(C)c2c(=O)cc(C(=O)Nc3ccc(N4CCOCC4)cc3)[nH]c12,–,33,–
COC1(c2ccc(NC(=O)c3cc(=O)c4cc(F)cc(-c5c(C)nn(C)c5C)c4o3)cn2)CCOCC1,0.43,90,inhibition [4]: 4%; inhibition [5]: 30%; Activity (Cavia porcellus): Active; inhibition [6]: -8%; inhibition [7]: -5%

# Reference: ChEMBL document CHEMBL1156870, “De novo design of a picomolar nonbasic 5-HT(1B) receptor antagonist” (J Med Chem, 2010)
